Article PMC3793015 (Journal of agricultural and food chemistry, 2013)

Legend:
[1] = tested on: LPS-induced production of NO in RAW 264.7 cells; assay: LPS-induced production of NO; type: cell-based, murine; settings: Mus musculus, RAW264.7, read-out: inhibition of LPS-induced production of NO
Procedure, shortened: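 RAW 264.7 cells, 2 days post-confluence, were pretreated 2 h with compound (DMSO stock into 10% FBS medium). They were then stimulated 16 h with 5 ng/mL E. coli O111:B4 LPS. NO production was estimated as medium nitrite by the Griess reaction.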

HepG2 cells = assay: Cellular uptake and metabolism of α-MG; type: in vitro ADME, human; settings: 24 h after addition of α-MG, control cultures; nd: not detected
Procedure, shortened: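 HepG2 monolayers, 2 days post-confluence, received 9.0 μM compound as a DMSO stock added to 10% FBS medium for 24 h. Activated cultures had 10 ng/mL TNF-α for 4 h and a PBS wash first. Medium and cells were collected separately, extracted and analysed by RP-HPLC for free and glucuronidated/sulfated xanthones. Quantification used retention time, UV spectrum and five-point standard curves, as % of initial amount; mean ± SD, n ≥ 5.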

Caco-2 cells = assay: Cellular uptake, metabolism and transport of α-MG on Transwell inserts; type: in vitro ADME, human; settings: 24 h after addition of α-MG, control cultures; nd: not detected
Procedure, shortened: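 Caco-2 cells were differentiated 21–25 days post-confluence on Transwell inserts. Compound (12 μM) in Tween 40 micelles was added apically for 24 h. Activated cultures had 5 ng/mL IL-1β for 4 h, then a PBS wash. Apical medium, basolateral medium and cell monolayer were collected separately and analysed by RP-HPLC for free and conjugated xanthones. Amounts are % of initial compound; mean ± SD, n ≥ 5.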

THP-1 cells = assay: Cellular uptake and metabolism of α-MG; type: in vitro ADME, human; settings: 24 h after addition of α-MG, control cultures; nd: not detected
Procedure, shortened: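 THP-1 monocytes were differentiated with 100 nM PMA for 48 h, then exposed 24 h to 5.2 μM compound (DMSO stock into 10% FBS medium). Activated cultures were pre-exposed to 5 ng/mL LPS for 4 h and washed with PBS. Spent medium and cells were collected separately, extracted and analysed by RP-HPLC for free and glucuronidated/sulfated xanthones. Amounts are % of initial compound; mean ± SD, n ≥ 5.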

## COC(=O)[C@@H](N)CCCNC(N)=N[N+](=O)[O-] [L-NAME, reference compound]
[1]
  inhibition at 200 µM: 30%

## COc1c(O)cc2oc3cc4c(c(O)c3c(=O)c2c1CC=C(C)C)C=CC(C)(C)O4 [9-hydroxycalabaxanthone]
HepG2 cells
  intracellular xanthone, HepG2: 44 ± 5 pmol/dish
Caco-2 cells
  intracellular xanthone, Caco-2: 100 ± 17 pmol/dish

## COc1c(O)cc2oc3cc(O)c(CC=C(C)C)c(O)c3c(=O)c2c1CCC(C)(C)O [garcinone D]
THP-1 cells
  intracellular xanthone, THP-1: 66 ± 2 pmol/dish
